Laboratory results from ChEMBL document CHEMBL1687781, “Comparative biochemical and computational study of the role of naturally occurring mutations at Ambler positions 104 and 170 in GES β-lactamases” (Antimicrob Agents Chemother, 2010).
Converted amounts (≈) assume the structure as drawn.

Experiments:
[1] = Activity of Beta-lactamase GES-6 K104, S170 mutant
Outline: (§1)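 Purified GES enzymes, released by mild sonication in 20 mM Tris pH 8.0, then Q-Sepharose and S-Sepharose chromatography, >95% pure by SDS-PAGE, in 50 mM KPi pH 7.6. Protein measured by Bradford. β-Lactam substrates hydrolysed at various concentrations, 25°C, in 50 mM NaCl, 50 mM MOPS pH 7.0.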

[2] = Activity of Beta-lactamase GES-2 E104, N170 mutant; outline: as §1
[3] = Ratio of Kcat to Km for Beta-lactamase GES-1 E104, G170 mutant; outline: as §1
[4] = Activity of Beta-lactamase GES-7 K104, G170 mutant; outline: as §1
[5] = Activity of Beta-lactamase GES-13 K104, N170 mutant; outline: as §1
[6] = Ratio of Kcat to Km for Beta-lactamase GES-13 K104, N170 mutant; outline: as §1
[7] = Ratio of Kcat to Km for Beta-lactamase GES-2 E104, N170 mutant; outline: as §1
[8] = Ratio of Kcat to Km for Beta-lactamase GES-5 E104, S170 mutant; outline: as §1
[9] = Ratio of Kcat to Km for Beta-lactamase GES-6 K104, S170 mutant; outline: as §1
[10] = Ratio of Kcat to Km for Beta-lactamase GES-7 K104, G170 mutant; outline: as §1
[11] = Activity of Beta-lactamase GES-5 E104, S170 mutant; outline: as §1
[12] = Activity of Beta-lactamase GES-1 E104, G170 mutant; outline: as §1
Escherichia coli [13] = assay: Antimicrobial activity against Escherichia coli DH5[alpha] transformed with pAC-ges1 plasmid encoding Beta-lactamase GES-13 K104, N170 mutant in presence of clavulanic acid at compound/inhibitor ratio of 2:1 by Etest method; assay type: functional
Outline: (§2)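 E. coli DH5α host, either untransformed or carrying pACYC184-based clones of the GES variant genes. MICs of penicillin–clavulanate combinations were read by Etest following the manufacturer's recommendations, with penicillin and inhibitor at a 2:1 ratio.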

Escherichia coli [14] = assay: Antimicrobial activity against Escherichia coli DH5[alpha] transformed with pAC-ges1 plasmid encoding Beta-lactamase GES-1 E104, G170 mutant in presence of clavulanic acid at compound/inhibitor ratio of 2:1 by Etest method; assay type: functional; outline: as §2
Escherichia coli [15] = assay: Antimicrobial activity against Escherichia coli DH5[alpha] transformed with pAC-ges1 plasmid encoding Beta-lactamase GES-6 K104, S170 mutant in presence of clavulanic acid at compound/inhibitor ratio of 2:1 by Etest method; assay type: functional; outline: as §2
Escherichia coli [16] = assay: Antimicrobial activity against Escherichia coli DH5[alpha] in presence of clavulanic acid at compound/inhibitor ratio of 2:1 by Etest method; assay type: functional; outline: as §2
Escherichia coli [17] = assay: Antimicrobial activity against Escherichia coli DH5[alpha] transformed with pAC-ges1 plasmid encoding Beta-lactamase GES-5 E104, S170 mutant in presence of clavulanic acid at compound/inhibitor ratio of 2:1; assay type: functional; outline: as §2
Escherichia coli [18] = assay: Antimicrobial activity against Escherichia coli DH5[alpha] transformed with pAC-ges1 plasmid encoding Beta-lactamase GES-2 E104, N170 mutant in presence of clavulanic acid at compound/inhibitor ratio of 2:1 by Etest method; assay type: functional; outline: as §2
Escherichia coli [19] = assay: Antimicrobial activity against Escherichia coli DH5[alpha] transformed with pAC-ges1 plasmid encoding Beta-lactamase GES-7 K104, G170 mutant in presence of clavulanic acid at compound/inhibitor ratio of 2:1 by Etest method; assay type: functional; outline: as §2
Escherichia coli [20] = assay: Antimicrobial activity against Escherichia coli DH5[alpha] transformed with pAC-ges1 plasmid encoding Beta-lactamase GES-1 E104, G170 mutant by Etest method; assay type: functional
Escherichia coli [21] = assay: Antimicrobial activity against Escherichia coli DH5[alpha] transformed with pAC-ges1 plasmid encoding Beta-lactamase GES-13 K104, N170 mutant by Etest method; assay type: functional
Escherichia coli [22] = assay: Antimicrobial activity against Escherichia coli DH5[alpha] transformed with pAC-ges1 plasmid encoding Beta-lactamase GES-2 E104, N170 mutant by Etest method; assay type: functional
Escherichia coli [23] = assay: Antimicrobial activity against Escherichia coli DH5[alpha] transformed with pAC-ges1 plasmid encoding Beta-lactamase GES-5 E104, S170 mutant by Etest method; assay type: functional
Escherichia coli [24] = assay: Antimicrobial activity against Escherichia coli DH5[alpha] transformed with pAC-ges1 plasmid encoding Beta-lactamase GES-7 K104, G170 mutant by Etest method; assay type: functional
Escherichia coli [25] = assay: Antimicrobial activity against Escherichia coli DH5[alpha] transformed with pAC-ges1 plasmid encoding Beta-lactamase GES-6 K104, S170 mutant by Etest method; assay type: functional
Escherichia coli [26] = assay: Antimicrobial activity against Escherichia coli DH5[alpha] by Etest method; assay type: functional

Row | SMILES | Km [1] [µM] | kcat [1] [s⁻¹] | Km [2] [µM] | kcat [2] [s⁻¹] | Km [4] [µM] | kcat [4] [s⁻¹] | Km [5] [µM] | kcat [5] [s⁻¹] | kcat/Km [6] [M⁻¹ s⁻¹] | kcat/Km [8] [M⁻¹ s⁻¹] | kcat/Km [9] [M⁻¹ s⁻¹] | kcat/Km [10] [M⁻¹ s⁻¹] | Km [11] [µM] | kcat [11] [s⁻¹] | MIC (Escherichia coli [20]) [µg/mL] | MIC (Escherichia coli [21]) [µg/mL] | MIC (Escherichia coli [22]) [µg/mL] | MIC (Escherichia coli [23]) [µg/mL] | MIC (Escherichia coli [24]) [µg/mL] | MIC (Escherichia coli [25]) [µg/mL] | also measured
1 | CC1(C)S[C@@H]2[C@H](NC(=O)Cc3ccccc3)C(=O)N2[C@H]1C(=O)O | 64.2 | 27.2 | 87.6 | 5.75 | 39 | 14.2 | 139 | 13.5 | 100000 | 320000 | 420000 | 360000 | 88.9 | 28.6 | – | – | – | – | – | – | kcat/Km [3]: 260000 M⁻¹ s⁻¹; kcat/Km [7]: 70000 M⁻¹ s⁻¹; Km [12]: 120 µM; kcat [12]: 30.5 s⁻¹
2 | CC1(C)S[C@@H]2[C@H](NC(=O)[C@H](N)c3ccc(O)cc3)C(=O)N2[C@H]1C(=O)O [AMOXICILLIN] | – | – | – | – | – | – | – | – | – | – | – | – | – | – | – | – | – | – | – | – | MIC (Escherichia coli [13]): 3 µg/mL; MIC (Escherichia coli [14]): 8 µg/mL; MIC (Escherichia coli [15]): 32 µg/mL; MIC (Escherichia coli [16]): 2 µg/mL; MIC (Escherichia coli [17]): 16 µg/mL; MIC (Escherichia coli [18]): 3 µg/mL; MIC (Escherichia coli [19]): 32 µg/mL
3 | CC1(C)S[C@@H]2[C@H](NC(=O)[C@H](N)c3ccccc3)C(=O)N2[C@H]1C(=O)O [AMPICILLIN] | – | – | – | – | – | – | – | – | – | – | – | – | – | – | > 256 | > 256 | > 256 | > 256 | > 256 | > 256 | –
4 | C[C@H]1[C@H](NC(=O)/C(=N\OC(C)(C)C(=O)O)c2csc(N)n2)C(=O)N1S(=O)(=O)O [AZTREONAM] | – | – | – | – | 241 | 45.5 | 405 | 35.6 | 90000 | – | – | 190000 | – | – | 0.094 (≈ 0.216 µM) | 2 (≈ 4.59 µM) | 0.032 (≈ 0.0735 µM) | 0.032 (≈ 0.0735 µM) | 2 (≈ 4.59 µM) | 0.094 (≈ 0.216 µM) | –
5 | CO/N=C(\C(=O)N[C@@H]1C(=O)N2C(C(=O)O)=C(COC(C)=O)CS[C@H]12)c1csc(N)n1 [CEFOTAXIME] | 95.6 | 5.1 | 261 | 37.2 | 81.6 | 31.4 | 63.4 | 69 | 1.09e+06 | 30000 | 50000 | 380000 | 133 | 3.55 | 1 (≈ 2.2 µM) | 3 (≈ 6.59 µM) | 0.75 (≈ 1.65 µM) | 0.125 (≈ 0.274 µM) | 1.5 (≈ 3.29 µM) | 0.125 (≈ 0.274 µM) | kcat/Km [3]: 370000 M⁻¹ s⁻¹; kcat/Km [7]: 140000 M⁻¹ s⁻¹; Km [12]: 152 µM; kcat [12]: 56.8 s⁻¹; MIC (Escherichia coli [26]): 0.032 µg/mL (≈ 0.0703 µM)
6 | CO[C@@]1(NC(=O)Cc2cccs2)C(=O)N2C(C(=O)O)=C(COC(N)=O)CS[C@@H]21 [CEFOXITIN] | 82.3 | 12.1 | – | – | – | – | – | – | – | 30000 | 150000 | – | 221 | 7.5 | 3 (≈ 7.02 µM) | 3 (≈ 7.02 µM) | 3 (≈ 7.02 µM) | 16 (≈ 37.4 µM) | 3 (≈ 7.02 µM) | 48 (≈ 112 µM) | MIC (Escherichia coli [26]): 2 µg/mL (≈ 4.68 µM)
